This passage reports half-life, IC50 and inhibition results from ChEMBL document CHEMBL4118144, “Design, Synthesis, and Testing of Potent, Selective Hepsin Inhibitors via Application of an Automated Closed-Loop Optimization Platform” (J Med Chem, 2018).

Series [1] is described as follows: Half life in mouse liver microsomes at 3 uM preincubated for 5 mins followed by NADPH addition by LC-MS/MS analysis. Type of series: ADME, microsome. (Liver microsomes are a subcellular fraction often used to study metabolism.)
Series [2] addresses Urokinase-type plasminogen activator (Homo sapiens, UniProt P00749). Briefly: Inhibition of recombinant C-terminal His10-tagged human uPA (M1 to L431 residues) expressed in mouse NS0 cells using Z-GGR-AMC as substrate after 15 mins by manual fluorescence assay.
Series [3] concerns the target T1, Neutrophil elastase (Homo sapiens) (UniProt P08246).
T1 sequence (whole entry): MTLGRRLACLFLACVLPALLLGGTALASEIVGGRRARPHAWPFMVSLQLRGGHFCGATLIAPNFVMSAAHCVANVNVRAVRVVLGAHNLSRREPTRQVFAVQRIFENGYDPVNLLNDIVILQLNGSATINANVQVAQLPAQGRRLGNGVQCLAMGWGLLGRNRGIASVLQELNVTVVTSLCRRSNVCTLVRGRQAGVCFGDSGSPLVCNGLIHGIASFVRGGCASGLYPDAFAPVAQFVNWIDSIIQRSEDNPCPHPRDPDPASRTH
Briefly: Inhibition of human ELA2 using N-MeOSuc-Ala-Ala-Pro-Val-pNA as substrate at 10 uM after 60 mins by spectrophotometric method relative to control. The gist of the method:
(§1)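 Panel of ten serine proteases; percent inhibition read at compound concentrations of 1 µM and 10 µM, each value the mean of 2 experiments.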

Series [4] has as its target Dipeptidyl peptidase 4 (Homo sapiens) (UniProt P27487). Briefly: Inhibition of recombinant full length human dipeptidyl peptidase 4 using GP-AMC as substrate at 10 uM after 10 mins by fluorescence spectrophotometric method relative to control. The gist of the method: as §1
In another series the target is Trypsin (Homo sapiens) (UniProt P07477+P07478+P35030). Briefly: Inhibition of human trypsin using Z-Gly-Pro-Arg-AMC as substrate at 1 uM after 60 mins by fluorescence spectrophotometric method relative to control. Type of series: protein assay. An outline of the steps: as §1
In the next series the test system is HepG2. Put plainly: Cytotoxicity against human HepG2 cells assessed as reduction in cell viability after 48 hrs by CellTiter-Blue/CytoTox-ONE-based assay. Conditions: HepG2, 48 h. An outline of the steps: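 Human Hep-G2 cells were exposed to compound at concentrations up to 10 µM. The value is reported as viable-50 (µM), the concentration at which 50% of cells remain viable.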
A general note: Resazurin is reduced to fluorescent resorufin, in cell work by metabolically active cells.

In the next series the target is Serine protease hepsin (Homo sapiens, UniProt P05981). Briefly: Inhibition of doxycycline induced Hepsin in human MCF10A cells using Boc-QRR-AMC as substrate preincubated for 24 hrs followed by doxycycline induction for 24 hrs and subsequent addition of substrate by fluorescence assay. Type of series: cell-based.
Serine protease hepsin, sequence (P05981 1-162 limits assumed): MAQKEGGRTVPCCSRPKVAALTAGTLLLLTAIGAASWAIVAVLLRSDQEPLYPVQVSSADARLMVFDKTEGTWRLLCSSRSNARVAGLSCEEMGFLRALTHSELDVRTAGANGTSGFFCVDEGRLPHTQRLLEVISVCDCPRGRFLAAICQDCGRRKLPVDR
Serine protease hepsin, sequence (P05981 163-417 limits assumed): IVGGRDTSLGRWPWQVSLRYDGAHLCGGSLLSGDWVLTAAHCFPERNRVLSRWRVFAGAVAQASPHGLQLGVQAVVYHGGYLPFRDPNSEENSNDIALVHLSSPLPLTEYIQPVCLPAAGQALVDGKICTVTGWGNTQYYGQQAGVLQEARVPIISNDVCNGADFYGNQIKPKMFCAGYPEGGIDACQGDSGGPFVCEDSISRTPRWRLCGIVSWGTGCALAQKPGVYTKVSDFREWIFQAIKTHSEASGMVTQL
Series [5] has as its target T2, Suppressor of tumorigenicity 14 protein (Homo sapiens) (UniProt Q9Y5Y6).
T2 sequence (whole entry): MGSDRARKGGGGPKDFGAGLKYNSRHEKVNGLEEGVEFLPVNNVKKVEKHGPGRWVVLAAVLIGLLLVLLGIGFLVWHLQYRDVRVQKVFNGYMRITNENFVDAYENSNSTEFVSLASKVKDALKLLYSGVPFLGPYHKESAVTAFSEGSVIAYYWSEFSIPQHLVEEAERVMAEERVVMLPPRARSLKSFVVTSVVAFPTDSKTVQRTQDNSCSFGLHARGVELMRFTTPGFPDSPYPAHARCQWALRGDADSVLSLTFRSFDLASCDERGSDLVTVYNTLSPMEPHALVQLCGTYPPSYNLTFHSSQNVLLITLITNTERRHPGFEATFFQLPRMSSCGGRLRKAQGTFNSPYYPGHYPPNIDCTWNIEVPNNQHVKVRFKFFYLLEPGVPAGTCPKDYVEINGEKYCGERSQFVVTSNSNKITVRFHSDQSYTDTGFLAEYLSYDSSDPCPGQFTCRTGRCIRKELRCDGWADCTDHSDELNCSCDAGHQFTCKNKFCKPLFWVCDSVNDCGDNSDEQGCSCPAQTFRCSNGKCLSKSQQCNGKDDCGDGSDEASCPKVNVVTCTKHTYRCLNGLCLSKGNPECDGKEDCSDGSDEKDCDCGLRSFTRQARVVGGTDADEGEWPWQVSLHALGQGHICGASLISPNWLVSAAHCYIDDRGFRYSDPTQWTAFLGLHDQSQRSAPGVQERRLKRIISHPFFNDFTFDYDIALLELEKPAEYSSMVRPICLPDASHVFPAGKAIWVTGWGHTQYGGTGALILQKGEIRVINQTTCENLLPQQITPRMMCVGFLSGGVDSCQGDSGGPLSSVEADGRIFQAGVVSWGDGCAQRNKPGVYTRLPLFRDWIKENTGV
Briefly: Inhibition of matriptase (unknown origin) using BOC-QAR-AMC as substrate at 1 uM after 15 mins by fluorescence assay relative to control. An outline of the steps:
as §1

Another series deals with Tryptase (Homo sapiens) (UniProt Q9BZJ3+Q15661+Q9NRR2). Put plainly: Inhibition of recombinant full length human tryptase usingZ-Gly-Pro-Arg-AMC as substrate at 1 uM after 60 mins by fluorescence spectrophotometric method relative to control. Type of series: protein assay. The gist of the method:
as §1

In a further series the target is T3, Chymase (Homo sapiens) (UniProt P23946).
T3 sequence (whole entry): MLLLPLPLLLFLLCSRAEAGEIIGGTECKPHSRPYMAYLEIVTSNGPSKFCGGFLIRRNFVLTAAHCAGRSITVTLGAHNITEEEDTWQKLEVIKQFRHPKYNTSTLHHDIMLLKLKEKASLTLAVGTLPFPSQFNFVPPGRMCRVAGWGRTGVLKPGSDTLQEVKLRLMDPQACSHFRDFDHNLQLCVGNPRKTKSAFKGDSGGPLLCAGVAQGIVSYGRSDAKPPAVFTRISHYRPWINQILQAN
Briefly: Inhibition of human chymase using Suc-Ala-Ala-Pro-Phe-AMC as substrate at 1 uM after 120 mins by fluorescence spectrophotometric method relative to control. The gist of the method:
as §1

Some results are limits rather than exact numbers.

Dipeptidyl peptidase 4 (Homo sapiens), sequence (P27487 whole entry, looked up): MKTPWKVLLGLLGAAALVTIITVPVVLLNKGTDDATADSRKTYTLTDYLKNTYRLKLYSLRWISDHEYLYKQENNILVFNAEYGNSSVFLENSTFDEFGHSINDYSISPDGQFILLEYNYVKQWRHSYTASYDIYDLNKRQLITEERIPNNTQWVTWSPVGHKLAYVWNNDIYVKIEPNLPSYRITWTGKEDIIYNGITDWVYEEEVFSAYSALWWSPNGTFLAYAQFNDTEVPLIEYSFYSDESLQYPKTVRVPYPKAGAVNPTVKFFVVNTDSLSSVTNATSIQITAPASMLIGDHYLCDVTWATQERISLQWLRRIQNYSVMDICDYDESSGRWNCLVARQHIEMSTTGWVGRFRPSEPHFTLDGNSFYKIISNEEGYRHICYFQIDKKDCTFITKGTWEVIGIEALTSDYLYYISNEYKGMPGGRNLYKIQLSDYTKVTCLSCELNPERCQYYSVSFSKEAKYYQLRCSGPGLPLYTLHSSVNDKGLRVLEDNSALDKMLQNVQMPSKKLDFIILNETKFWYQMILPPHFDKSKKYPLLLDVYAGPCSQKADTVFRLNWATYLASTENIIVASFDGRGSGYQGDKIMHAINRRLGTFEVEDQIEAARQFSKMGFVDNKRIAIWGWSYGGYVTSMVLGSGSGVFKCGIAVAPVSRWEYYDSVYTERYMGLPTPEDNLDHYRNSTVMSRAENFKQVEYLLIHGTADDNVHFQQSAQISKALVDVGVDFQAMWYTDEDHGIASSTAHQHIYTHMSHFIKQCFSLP

As usually defined, the half-life is the time needed for the level to fall by half in the phase considered. A word on the IC50: it is the concentration at which inhibition is half-maximal. The inhibition is the percentage by which the read-out fell short of the control. In series [1], `N=C(N)c1ccc(NC(=O)[C@H](NS(=O)(=O)c2ccc(F)cc2)C2CCCCC2)cc1` registered a half-life at 3 µM of 0.8 h. In addition, the IC50 is 280 µM in series [2], greater than 10 µM in the series on HepG2 and 1.29 µM at Serine protease hepsin. Further, the inhibition in series [3] is less than 10%; in [4], less than 10%; against Trypsin (Homo sapiens), 77%; in [5], less than 10%; at Tryptase (Homo sapiens), 40%; against Chymase (Homo sapiens), less than 10%.
Regarding `Cc1ccc(S(=O)(=O)N[C@@H](C(=O)Nc2ccc(C(=N)N)cc2)c2ccccc2)cc1`, in series [1], the half-life at 3 µM came out at 1.8 h. The values for the IC50 (in [2]; in the series with HepG2; at Serine protease hepsin) were 140 µM, greater than 10 µM and 0.1 µM, respectively. Besides, the inhibition is less than 10% in series [3]; less than 10% in series [4]; 54% at Trypsin (Homo sapiens); less than 10% in [5]; 27% on Tryptase (Homo sapiens); less than 10% at Chymase (Homo sapiens).
Molecule `Cc1ccc(S(=O)(=O)N[C@@H](C(=O)Nc2ccc(C(=N)N)cc2)C2CCCCC2)cc1` came in with a half-life at 3 µM in series [1] of 1.23 h. Moreover, the IC50 in [2] is 10 to 1950 µM; in the series with HepG2, greater than 10 µM; against Serine protease hepsin it was 0.99 µM. The inhibition in [3] was less than 10%; in series [4], less than 10%; against Trypsin (Homo sapiens), 83%; in [5], less than 10%; at Tryptase (Homo sapiens), 52%; against Chymase (Homo sapiens) it was less than 10%.
